For assay [1], the system named is Human immunodeficiency virus 1. Put plainly: Antiviral activity against HIV1 infected in human CEM-SS cells assessed as inhibition of virus-induced cytopathic effect after 6 days by XTT assay. Format: functional, organism-based. The conditions noted are these: for EC50: Human immunodeficiency virus 1, CEM-SS, 144 h. The essentials: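 NCI XTT-tetrazolium primary anti-HIV screen. CEM-SS cells kept in phenol red-free RPMI 1640 with 5% FBS, gentamicin and 2 mM L-glutamine; 1 × 10⁴ cells per well infected with HIV-1 RF (Haitian variant) at MOI 0.6. Compounds predissolved in DMSO, diluted in medium; AZT positive control. Quadruplicate infected wells, 6 days, 37 °C, 5% CO₂; cell growth by XTT; EC50 and maximal protection derived.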
Background: Cytopathic effects are the visible damage that an infection or toxin causes in cultured cells.

Assay [2] concerns Peritoneal macrophage. The assay is described as follows: Antiinflammatory activity against C57BL6J mouse peritoneal macrophages assessed as inhibition of LPS-induced NO production at 30 uM incubated for 1 hr followed by stimulation with LPS for 24 hrs by Griess assay. It counts as functional. In short, it runs like this:
(§1)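 Mouse peritoneal macrophages stimulated with lipopolysaccharide; nitric oxide production measured following an earlier protocol. Test compounds taken from 30 mM DMSO stocks and diluted to 1–30 μM final. Dexamethasone in DMSO served as positive control.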

A further assay relates to CEM-SS. The assay is described as follows: Cytotoxicity against human CEM-SS cells assessed as growth inhibition after 6 days by XTT assay. Format: cell-based. The settings on record: 144 h. The essentials:
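Uninfected CEM-SS cells (1 × 10⁴ per well, duplicate wells) grown alongside the infected cultures in phenol red-free RPMI 1640 with 5% FBS, gentamicin and 2 mM L-glutamine. Compounds diluted from DMSO into medium. Incubation 6 days at 37 °C under 5% CO₂; growth estimated by XTT read-out; IC50 derived.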

The subject of assay [3] is Peritoneal macrophage. The assay is described as follows: Antiinflammatory activity against C57BL6J mouse peritoneal macrophages assessed as inhibition of LPS-induced NO production incubated for 1 hr followed by stimulation with LPS for 24 hrs by Griess assay. Format: functional, cell-based. The essentials:
as §1

The text below walks through data of ChEMBL document CHEMBL4477186, “Structurally Diverse Metabolites from the Soft Coral Sinularia verruca Collected in the South China Sea” (J Nat Prod, 2016).

Structures are written as SMILES. Activity calls are given as the source filed them. No cut-off for these calls is given here.

By inhibition is commonly meant the relative decrease from the control value, in per cent. The term EC50 denotes the concentration giving half of the maximal effect. The IC50 is the concentration that inhibits the measured activity by half.

With `CCOC(=O)CCCCCCCCCCCC[C@]1(O)OC(=O)C(C)=C1C`, the inhibition entry in assay [1] was “inactive”. Moreover, in the assay on Peritoneal macrophage [2], the inhibition at 30 µM was under 50%.
Consider `C=C1C(=O)C(C)=C(C)[C@@]1(O)CCCCC`, for which, in assay [1], the “%max” value turned out to be 52% and the EC50 came to 5.8 µM. The IC50 with CEM-SS worked out at 6.3 µM. For the same compound, the inhibition at 30 µM with Peritoneal macrophage [2] was under 50%.
For the compound `CCCCC[C@]1(O)OC(=O)C(C)=C1C`, in assay [1], the inhibition entry was “inactive”. In addition, the inhibition at 30 µM in the assay on Peritoneal macrophage [2] was under 50%.
For `COC(=O)C(C)CCCC1(C)CCc2c(C)c(O)c(C)c(C)c2O1` (stereo not given), the inhibition entry in assay [1] is “inactive”. Also, the inhibition at 30 µM in the assay on Peritoneal macrophage [2] is under 50%.
The matching figures for `C[C@@H]1CC[C@]2(O)O[C@]13CC(C)(C)CC3=C[C@@]2(C)O`: “inactive” and under 50%.
Taken in the same sequence, the figures for `COC(=O)C(C)CCCC(C)(O)CCC1=C(C)C(=O)C(C)=C(C)C1=O` (stereo not given) were “inactive” and under 50%.
For the compound `CCCCC[C@@]1(O)C(C)=C(C)C(=O)[C@H]1CO` (relative stereo), in assay [1], the “%max” value is listed as 86%. Further, the EC50 in assay [1] was 34 µM. Besides, the IC50 is 79 µM in the assay on CEM-SS and 28 µM in the assay with Peritoneal macrophage [3].
As to `C/C(=C\CC[C@]1(C)C=Cc2cc(O)c(C)cc2O1)Cc1cc(C)co1` [CAPILLOBENZOPYRANOL], the inhibition result in assay [1] is “inactive”. For the same compound, the inhibition at 30 µM in the assay with Peritoneal macrophage [2] was under 50%.
In the case of `CCCC[C@@H]1C(=O)C(C)=C(C)[C@]1(O)CCC(=O)OCC`, the inhibition entry in assay [1] is “inactive”. Besides, the IC50 with Peritoneal macrophage [3] came to 24 µM.
As for `CC1=C[C@@]2(C=C(C)[C@@H]3CC[C@@]4(C)Oc5cc(C)c(O)cc5[C@@H]2[C@@H]34)OC1=O`, in assay [1], the inhibition result is “inactive”. Moreover, in the assay on Peritoneal macrophage [2], the inhibition at 30 µM was under 50%.
The matching figures for `CCOC(=O)CC[C@]1(O)OC(=O)C(C)=C1C`: “inactive” and under 50%.
The matching figures for `CCO[C@@]1(CCCCCCCCCCCCC(=O)O)OC(=O)C(C)=C1C`: “inactive” and under 50%.
The matching figures for `C/C1=C/C2=C(CC(C)(C)C2)[C@H](C)CC[C@@H]1O`: “inactive” and under 50%.
As for `CCCCC[C@@]1(O)C(C)=C(C)C(=O)[C@H]1COCC` (relative stereo), in assay [1], the “%max” value was 75% and the EC50 turned out to be 30 µM. In the assay on CEM-SS, the IC50 is 66 µM. The IC50 in the assay on Peritoneal macrophage [3] came out at 26 µM.
For `CC(=O)CC/C=C(/C)C[C@@H]1CC(C)(C)CC1=O`, in assay [1], the inhibition entry was “inactive”. In the assay with Peritoneal macrophage [2], the inhibition at 30 µM is under 50%.
Regarding `CCCC[C@@H]1C(=O)C(C)=C(C)[C@]12CCC(=O)O2`, the inhibition entry in assay [1] was “inactive”. Also, the inhibition at 30 µM in the assay on Peritoneal macrophage [2] was under 50%.
Taken in the same sequence, the figures for `CCOC(=O)C1=CN2CC[C@]3(O)c4ccccc4N([C@H]1C)[C@H]23` were “inactive” and under 50%.
